{"data": "Results from different studies", "target": "Aurora kinase B (AURKB, Homo sapiens, UniProt Q96GD4)", "effect on": "enzyme activity", "note": "Lines come from different studies, so protocols differ."}
{"SMILES": "CC(C)(C)C(=O)c1sc(NC2CCCCC2)nc1N", "mode": "inhibitor", "tested at": "10 µM", "remaining activity": "107%"}
{"SMILES": "O=C1NC(=O)c2cc(Nc3ccc(F)cc3)c(Nc3ccc(F)cc3)cc21", "mode": "inhibitor", "tested at": "0.5 µM", "remaining activity": "99.7%"}
{"SMILES": "CC(C)(C)c1nc2c(s1)c1nc(N)ncc1c1ccc(NS(=O)(=O)c3c(F)cccc3F)c(F)c12", "mode": "inhibitor", "technique": "radiometric", "tested at": "1 µM", "remaining activity": "90%"}
{"SMILES": "COc1cc(Nc2cnc(C#N)c(O[C@H](C)CN(C)C)n2)ncc1-c1cnn(C)c1", "mode": "inhibitor", "technique": "radiometric", "tested at": "10 µM", "remaining activity": "53%"}
{"SMILES": "Cc1nn(CC(F)(F)F)cc1Nc1ncc(Br)c(NCc2ccc(S(N)(=O)=O)cc2)n1", "mode": "inhibitor", "technique": "radiometric", "tested at": "1 µM", "remaining activity": "87%"}
{"SMILES": "CS(=O)(=O)CCNCc1ccc(-c2ccc3ncnc(Nc4ccc(OCc5cccc(F)c5)c(Cl)c4)c3c2)o1", "tested at": "0.5 µM", "remaining activity": "98.4%"}
{"SMILES": "Cc1nn(CC(F)(F)F)cc1Nc1ncc(C2CC2)c(NCc2ccc(S(N)(=O)=O)cc2)n1", "mode": "inhibitor", "technique": "radiometric", "tested at": "1 µM", "remaining activity": "102%"}
{"SMILES": "O=C(Nc1cnn(-c2csc(C(=O)NC3COC3)c2)c1)Nc1c(F)cccc1Cl", "mode": "inhibitor", "tested at": "5 µM", "remaining activity": "69.8%"}
{"SMILES": "Cn1c(=O)n(-c2ccc(C(C)(C)C#N)cc2)c2c3cc(-c4cnc5ccccc5c4)ccc3ncc21", "mode": "inhibitor", "tested at": "10 µM", "remaining activity": "101%"}
{"SMILES": "O=C(NCCCNc1nc(Nc2cccc(CN3CCOCC3)c2)ncc1C1CC1)C1CCC1", "mode": "inhibitor", "technique": "radiometric", "tested at": "1 µM", "remaining activity": "5%"}
{"SMILES": "CC(C)(O)[C@H]1CC[C@H](Nc2ccc3ncc(-c4cccc(C(F)(F)F)c4)n3n2)CC1", "mode": "inhibitor", "tested at": "1 µM", "remaining activity": "82.1%"}
{"SMILES": "NS(=O)(=O)c1ccc(CNc2ccnc(Nc3cccc(NC(=O)N4CCCC4)c3)n2)cc1", "mode": "inhibitor", "technique": "radiometric", "tested at": "1 µM", "remaining activity": "53%"}
{"SMILES": "O=C(Nc1cnn(-c2csc(C(=O)NC3COC3)c2)c1)Nc1ccccc1Cl", "mode": "inhibitor", "tested at": "5 µM", "remaining activity": "93%"}
{"SMILES": "Cc1cnc(NC2CCOCC2)nc1-n1cnc(C(=O)NC(CN)c2cc(F)cc(Cl)c2)c1 (stereo not shown)", "mode": "inhibitor", "technique": "radiometric", "tested at": "1 µM", "remaining activity": "84%"}
{"SMILES": "CCCOc1ccc(OC)c(F)c1C(=O)c1ccc(C(=O)N[C@@H]2CNC[C@H]2NC(=O)c2ccc3[nH]ncc3c2)cc1", "mode": "inhibitor", "tested at": "10 µM", "remaining activity": "10%"}
{"SMILES": "COc1cc2c(N3CCN(C(=O)Nc4ccc(OC(C)C)cc4)CC3)ncnc2cc1OCCCN1CCCCC1", "tested at": "0.5 µM", "remaining activity": "89.6%"}
{"SMILES": "Oc1cccc(-c2nc(N3CCOCC3)c3oc4ncccc4c3n2)c1", "mode": "inhibitor", "tested at": "10 µM", "remaining activity": "95%"}
{"SMILES": "Cc1nn(CC(F)(F)F)cc1Nc1ncc(Br)c(NCCCNC(=O)C2CCC2)n1", "mode": "inhibitor", "technique": "radiometric", "tested at": "1 µM", "remaining activity": "38%"}
{"SMILES": "Cc1ccc(Nc2nccc(N(C)c3ccc4c(C)n(C)nc4c3)n2)cc1S(N)(=O)=O", "mode": "inhibitor", "tested at": "0.5 µM", "remaining activity": "64.6%"}
